By clearance is commonly meant the rate of elimination divided by the concentration. Read a high clearance as a high capacity for elimination. Broadly, the IC50 is the concentration needed to halve the response being measured. As a reminder, the Papp B→A is how fast a substance crosses the layer from the basolateral side.

The target in data set [1] is Epidermal growth factor receptor (Homo sapiens, UniProt P00533). In words: Binding affinity to EGFR in SILAC-labeled human MDA-MB-231 cells lysate by mass spectrometry based kinAffinity assay. In kind it is subcellular. In outline: (§1)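 Chemical proteomics: MDA-MB-231 lysate bound to matrix of immobilized broad kinase inhibitors at several densities (BC50), then competed with increasing free compound (CC50); proteins quantified by mass spectrometry, Kd via Cheng-Prusoff. Two competition formats run in parallel to check equilibrium.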

Data set [2] addresses Tyrosine-protein kinase CSK (Homo sapiens, UniProt P41240). Nature of the data set: Binding affinity to CSK in SILAC-labeled human MDA-MB-231 cells lysate by mass spectrometry based kinAffinity assay. In kind it is subcellular. The gist of the method:
as §1

Data set [3] concerns the target Serine/threonine-protein kinase PLK4 (Homo sapiens, UniProt O00444). Nature of the data set: Binding affinity to PLK4 in SILAC-labeled human MDA-MB-231 cells lysate by mass spectrometry based kinAffinity assay. In kind it is subcellular. The gist of the method:
(§2)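 MDA-MB-231 lysate applied to KinAffinity matrix of immobilized broadband kinase inhibitors at graded densities to obtain BC50 per target. Competition then run with increasing free compound to give CC50; Kd derived by Cheng-Prusoff. Two competition experiments in parallel to check equilibrium, one with lysate pre-incubated with compound before adding matrix. Quantitation by mass spectrometry.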

The nature of data set [4]: Clearance in mouse at 1 to 2 mg/kg, iv by LC/MS/MS analysis. The data set is classed as ADME, organism-based. As to conditions: in vivo.
Data set [5] in a line: Ratio of IC50 for antimigratory activity against human MDA-MB-231 cells after 3.5 hrs by microscopy based Boyden chamber assay to IC50 for inhibition of AXL (unknown origin).
Data set [6] concerns the target T1, Proto-oncogene tyrosine-protein kinase Src (Homo sapiens, UniProt P12931). Nature of the data set: Inhibition of SRC (unknown origin).
Data set [7] deals with Mast/stem cell growth factor receptor Kit (Homo sapiens) (UniProt P10721). Nature of the data set: Inhibition of cKIT (unknown origin) using fluorescence labeled peptide as substrate at 10 uM by IMAP assay relative to control. The gist of the method:
(§3)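 IMAP fluorescence-polarization kinase assay at 10 µmol/L compound, run in triplicate by a contract lab. A fluorescently labeled substrate peptide is phosphorylated, then nanoparticles carrying trivalent metal bind the phosphopeptide and slow its rotation. Read-out is fluorescence polarization, expressed as percent inhibition.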

The target of data set [8] is Dual specificity mitogen-activated protein kinase kinase 2 (Homo sapiens, UniProt P36507). In words: Binding affinity to MAP2K2 in SILAC-labeled human MDA-MB-231 cells lysate by mass spectrometry based kinAffinity assay. The data set is classed as subcellular. The gist of the method: as §1
Data set [9] deals with T1, Proto-oncogene tyrosine-protein kinase Src. In words: Inhibition of SRC (unknown origin) using biotinylated peptide as substrate at 10 uM by TR-FRET assay relative to control. In general terms: In TR-FRET formats the signal depends on donor and acceptor labels being close together.
For data set [10], the target named is Cyclin-G-associated kinase (Homo sapiens, UniProt O14976). Nature of the data set: Binding affinity to GAK in SILAC-labeled human MDA-MB-231 cells lysate by mass spectrometry based kinAffinity assay. In kind it is subcellular. The gist of the method:
as §1

Data set [11] can be described thus: Apparent permeability from basolateral to apical side in human Caco2 cells at 10 uM after 2 hrs by LC-MS/MS analysis. As to conditions: Caco-2. The data set is classed as ADME, cell-based. In outline: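 Caco-2 cells differentiated three weeks in 96-well format, monolayer integrity checked by Lucifer yellow transport. Compound at 10 µM for 2 h; apical buffer HBSS/10 mM HEPES/glucose pH 6.5 with 100 µM Lucifer yellow, basolateral buffer pH 7.4. Papp = (dQ/dt)/C0A; efflux ratio Papp(B→A)/Papp(A→B).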

For data set [12], the target named is Inhibitor of nuclear factor kappa-B kinase subunit epsilon (Homo sapiens, UniProt Q14164). Nature of the data set: Binding affinity to IKKE in SILAC-labeled human MDA-MB-231 cells lysate by mass spectrometry based kinAffinity assay. In kind it is subcellular. In outline: as §1
In data set [13] the target is Angiopoietin-1 receptor (Homo sapiens) (UniProt Q02763). Nature of the data set: Inhibition of TIE2 (unknown origin) using fluorescence labeled peptide as substrate at 10 uM by IMAP assay relative to control. The gist of the method:
as §3

Data set [14] addresses Non-receptor tyrosine-protein kinase TNK1 (Homo sapiens, UniProt Q13470). Nature of the data set: Binding affinity to TNK1 in SILAC-labeled human MDA-MB-231 cells lysate by mass spectrometry based kinAffinity assay. The data set is classed as subcellular. The gist of the method:
as §2

For data set [15], the target named is Serine/threonine-protein kinase 4 (Homo sapiens, UniProt Q13043). Nature of the data set: Binding affinity to MST1 in SILAC-labeled human MDA-MB-231 cells lysate by mass spectrometry based kinAffinity assay. The data set is classed as subcellular. The gist of the method:
as §2

The target in data set [16] is Hepatocyte growth factor receptor (Homo sapiens, UniProt P08581). Nature of the data set: Inhibition of c-MET (unknown origin) using biotinylated peptide as substrate at 10 uM by TR-FRET assay relative to control.
Chain of Hepatocyte growth factor receptor (P08581 whole entry): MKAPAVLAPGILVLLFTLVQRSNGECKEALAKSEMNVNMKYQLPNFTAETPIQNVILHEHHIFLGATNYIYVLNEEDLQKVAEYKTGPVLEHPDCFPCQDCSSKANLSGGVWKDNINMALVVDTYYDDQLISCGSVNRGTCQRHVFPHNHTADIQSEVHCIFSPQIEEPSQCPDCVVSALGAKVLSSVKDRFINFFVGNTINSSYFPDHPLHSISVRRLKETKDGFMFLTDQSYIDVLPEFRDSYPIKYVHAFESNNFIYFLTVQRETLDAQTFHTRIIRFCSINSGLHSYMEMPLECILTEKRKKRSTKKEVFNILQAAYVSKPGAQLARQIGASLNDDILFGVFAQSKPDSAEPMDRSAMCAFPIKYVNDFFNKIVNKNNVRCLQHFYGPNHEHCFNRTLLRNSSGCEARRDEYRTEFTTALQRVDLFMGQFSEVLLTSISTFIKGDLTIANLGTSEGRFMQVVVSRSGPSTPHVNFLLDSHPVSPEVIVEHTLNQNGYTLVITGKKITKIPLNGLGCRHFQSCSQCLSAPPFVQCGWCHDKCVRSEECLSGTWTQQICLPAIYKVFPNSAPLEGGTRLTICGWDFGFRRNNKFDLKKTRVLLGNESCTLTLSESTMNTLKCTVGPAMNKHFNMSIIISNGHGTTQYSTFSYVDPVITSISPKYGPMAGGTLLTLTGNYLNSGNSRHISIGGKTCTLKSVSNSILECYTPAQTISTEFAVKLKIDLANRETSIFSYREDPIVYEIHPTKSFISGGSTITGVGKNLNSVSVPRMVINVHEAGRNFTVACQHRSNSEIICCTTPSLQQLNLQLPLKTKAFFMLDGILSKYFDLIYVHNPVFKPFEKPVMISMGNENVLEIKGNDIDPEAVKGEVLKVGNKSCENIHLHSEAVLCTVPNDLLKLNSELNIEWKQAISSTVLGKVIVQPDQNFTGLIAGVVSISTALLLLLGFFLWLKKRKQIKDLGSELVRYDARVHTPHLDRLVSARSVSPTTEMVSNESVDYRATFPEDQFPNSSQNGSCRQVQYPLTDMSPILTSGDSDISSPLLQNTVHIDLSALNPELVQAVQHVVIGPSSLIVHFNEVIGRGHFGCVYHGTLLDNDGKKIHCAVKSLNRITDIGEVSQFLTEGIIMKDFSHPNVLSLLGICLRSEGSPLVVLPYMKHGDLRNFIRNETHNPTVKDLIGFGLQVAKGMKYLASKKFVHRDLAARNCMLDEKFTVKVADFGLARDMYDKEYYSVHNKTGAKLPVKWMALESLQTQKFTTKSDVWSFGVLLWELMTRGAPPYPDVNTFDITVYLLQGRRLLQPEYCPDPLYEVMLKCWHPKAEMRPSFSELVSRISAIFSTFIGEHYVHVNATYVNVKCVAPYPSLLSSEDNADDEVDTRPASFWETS
Data set [17] deals with MAP/microtubule affinity-regulating kinase 3 (Homo sapiens, UniProt P27448). In words: Binding affinity to MARK3 in SILAC-labeled human MDA-MB-231 cells lysate by mass spectrometry based kinAffinity assay. The data set is classed as subcellular. In outline:
as §1

Data set [18] has as its target Tyrosine-protein kinase ABL1 (Homo sapiens) (UniProt P00519). In words: Inhibition of ABL (unknown origin) using fluorescence labeled peptide as substrate at 10 uM by IMAP assay relative to control. The gist of the method: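 IMAP fluorescence-polarization kinase assay: fluorescently labelled substrate peptide phosphorylated, then captured by trivalent-metal nanoparticles, slowing rotation. Compound at 10 µM, triplicates, percent inhibition reported.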

In data set [19] the target is T2, Tyrosine-protein kinase receptor UFO (Homo sapiens, UniProt P30530).
T2 sequence (P30530 whole entry): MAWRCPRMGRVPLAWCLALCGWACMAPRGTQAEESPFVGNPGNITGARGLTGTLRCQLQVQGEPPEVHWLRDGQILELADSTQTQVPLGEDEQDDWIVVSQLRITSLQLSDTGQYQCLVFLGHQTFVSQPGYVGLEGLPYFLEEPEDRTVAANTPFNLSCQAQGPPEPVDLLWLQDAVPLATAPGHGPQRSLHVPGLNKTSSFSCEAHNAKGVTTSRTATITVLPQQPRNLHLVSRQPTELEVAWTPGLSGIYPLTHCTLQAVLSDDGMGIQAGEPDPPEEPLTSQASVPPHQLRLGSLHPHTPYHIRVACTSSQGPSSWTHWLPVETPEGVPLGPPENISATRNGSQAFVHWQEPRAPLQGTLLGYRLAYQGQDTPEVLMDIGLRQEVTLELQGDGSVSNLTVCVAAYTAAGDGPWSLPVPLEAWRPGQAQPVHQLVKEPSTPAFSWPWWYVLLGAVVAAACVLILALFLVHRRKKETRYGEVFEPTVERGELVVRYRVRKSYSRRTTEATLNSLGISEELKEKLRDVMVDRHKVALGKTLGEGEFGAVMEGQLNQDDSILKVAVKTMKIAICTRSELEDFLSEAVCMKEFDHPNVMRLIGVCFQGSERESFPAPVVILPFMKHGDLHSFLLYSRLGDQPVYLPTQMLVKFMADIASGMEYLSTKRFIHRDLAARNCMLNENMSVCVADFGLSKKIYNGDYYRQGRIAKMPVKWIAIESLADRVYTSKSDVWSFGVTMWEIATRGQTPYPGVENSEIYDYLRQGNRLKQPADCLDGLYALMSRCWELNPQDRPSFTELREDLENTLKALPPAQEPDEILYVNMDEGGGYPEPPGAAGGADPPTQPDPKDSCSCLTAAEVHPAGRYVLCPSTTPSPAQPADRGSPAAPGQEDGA
Nature of the data set: Inhibition of AXL (unknown origin) phosphorylation after 1 hr by ELISA. (In an ELISA, binding on a coated surface is turned into a signal by an enzyme label.)

Chain of Tyrosine-protein kinase ABL1 (Homo sapiens) (P00519 whole entry): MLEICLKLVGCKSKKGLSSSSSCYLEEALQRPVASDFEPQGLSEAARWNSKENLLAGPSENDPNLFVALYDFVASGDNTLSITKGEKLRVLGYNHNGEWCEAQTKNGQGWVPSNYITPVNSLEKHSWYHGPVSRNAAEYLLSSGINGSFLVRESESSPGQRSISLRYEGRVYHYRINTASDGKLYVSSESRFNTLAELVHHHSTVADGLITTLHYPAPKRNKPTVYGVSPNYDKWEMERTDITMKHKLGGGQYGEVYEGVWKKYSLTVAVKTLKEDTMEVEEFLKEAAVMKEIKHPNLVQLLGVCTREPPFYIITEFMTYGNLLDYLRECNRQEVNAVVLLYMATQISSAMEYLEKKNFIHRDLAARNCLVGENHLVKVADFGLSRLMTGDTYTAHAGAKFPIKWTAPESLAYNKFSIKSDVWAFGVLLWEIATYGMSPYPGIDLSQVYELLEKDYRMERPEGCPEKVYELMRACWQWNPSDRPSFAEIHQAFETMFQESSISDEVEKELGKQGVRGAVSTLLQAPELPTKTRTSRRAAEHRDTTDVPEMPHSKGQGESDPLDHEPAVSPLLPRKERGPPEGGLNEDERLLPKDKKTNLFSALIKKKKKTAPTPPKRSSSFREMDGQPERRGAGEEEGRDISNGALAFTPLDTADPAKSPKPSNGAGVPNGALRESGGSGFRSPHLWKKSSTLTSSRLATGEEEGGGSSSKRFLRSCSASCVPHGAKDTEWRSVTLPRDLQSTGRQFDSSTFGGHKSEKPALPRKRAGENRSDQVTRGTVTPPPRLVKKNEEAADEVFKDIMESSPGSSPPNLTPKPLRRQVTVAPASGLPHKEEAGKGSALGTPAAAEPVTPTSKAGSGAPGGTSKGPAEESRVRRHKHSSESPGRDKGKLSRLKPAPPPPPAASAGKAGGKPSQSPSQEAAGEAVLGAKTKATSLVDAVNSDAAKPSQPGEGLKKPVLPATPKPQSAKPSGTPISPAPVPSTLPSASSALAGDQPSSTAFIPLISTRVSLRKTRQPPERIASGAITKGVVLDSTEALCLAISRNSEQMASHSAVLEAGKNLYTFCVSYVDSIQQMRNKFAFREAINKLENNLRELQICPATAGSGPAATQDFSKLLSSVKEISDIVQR
Chain of Mast/stem cell growth factor receptor Kit (Homo sapiens) (P10721 whole entry): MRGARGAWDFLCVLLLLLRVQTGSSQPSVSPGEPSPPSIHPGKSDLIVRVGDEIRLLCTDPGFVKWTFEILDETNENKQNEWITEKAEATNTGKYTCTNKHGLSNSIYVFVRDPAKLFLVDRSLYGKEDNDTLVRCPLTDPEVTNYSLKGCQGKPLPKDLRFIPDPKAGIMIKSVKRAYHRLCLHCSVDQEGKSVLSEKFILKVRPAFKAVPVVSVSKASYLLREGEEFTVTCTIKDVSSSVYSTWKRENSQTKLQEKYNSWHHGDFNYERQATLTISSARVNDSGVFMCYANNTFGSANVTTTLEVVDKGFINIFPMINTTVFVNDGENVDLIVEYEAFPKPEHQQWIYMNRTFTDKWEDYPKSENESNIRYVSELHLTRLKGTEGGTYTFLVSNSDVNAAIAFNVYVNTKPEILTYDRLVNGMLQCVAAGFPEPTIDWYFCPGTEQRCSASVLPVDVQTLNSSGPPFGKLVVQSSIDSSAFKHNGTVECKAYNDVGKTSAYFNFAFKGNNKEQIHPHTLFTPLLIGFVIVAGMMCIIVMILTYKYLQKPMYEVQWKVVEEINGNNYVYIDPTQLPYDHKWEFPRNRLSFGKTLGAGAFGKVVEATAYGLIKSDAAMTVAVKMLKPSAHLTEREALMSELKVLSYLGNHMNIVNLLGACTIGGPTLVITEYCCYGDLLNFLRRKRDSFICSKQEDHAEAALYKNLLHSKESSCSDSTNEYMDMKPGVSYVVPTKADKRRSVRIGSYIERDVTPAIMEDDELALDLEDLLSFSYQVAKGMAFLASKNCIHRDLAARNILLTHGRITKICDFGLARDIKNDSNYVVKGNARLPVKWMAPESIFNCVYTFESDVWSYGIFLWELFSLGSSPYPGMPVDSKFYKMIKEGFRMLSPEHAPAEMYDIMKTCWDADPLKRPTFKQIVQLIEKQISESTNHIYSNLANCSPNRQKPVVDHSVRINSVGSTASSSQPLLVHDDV
Chain of Angiopoietin-1 receptor (Homo sapiens) (Q02763 whole entry): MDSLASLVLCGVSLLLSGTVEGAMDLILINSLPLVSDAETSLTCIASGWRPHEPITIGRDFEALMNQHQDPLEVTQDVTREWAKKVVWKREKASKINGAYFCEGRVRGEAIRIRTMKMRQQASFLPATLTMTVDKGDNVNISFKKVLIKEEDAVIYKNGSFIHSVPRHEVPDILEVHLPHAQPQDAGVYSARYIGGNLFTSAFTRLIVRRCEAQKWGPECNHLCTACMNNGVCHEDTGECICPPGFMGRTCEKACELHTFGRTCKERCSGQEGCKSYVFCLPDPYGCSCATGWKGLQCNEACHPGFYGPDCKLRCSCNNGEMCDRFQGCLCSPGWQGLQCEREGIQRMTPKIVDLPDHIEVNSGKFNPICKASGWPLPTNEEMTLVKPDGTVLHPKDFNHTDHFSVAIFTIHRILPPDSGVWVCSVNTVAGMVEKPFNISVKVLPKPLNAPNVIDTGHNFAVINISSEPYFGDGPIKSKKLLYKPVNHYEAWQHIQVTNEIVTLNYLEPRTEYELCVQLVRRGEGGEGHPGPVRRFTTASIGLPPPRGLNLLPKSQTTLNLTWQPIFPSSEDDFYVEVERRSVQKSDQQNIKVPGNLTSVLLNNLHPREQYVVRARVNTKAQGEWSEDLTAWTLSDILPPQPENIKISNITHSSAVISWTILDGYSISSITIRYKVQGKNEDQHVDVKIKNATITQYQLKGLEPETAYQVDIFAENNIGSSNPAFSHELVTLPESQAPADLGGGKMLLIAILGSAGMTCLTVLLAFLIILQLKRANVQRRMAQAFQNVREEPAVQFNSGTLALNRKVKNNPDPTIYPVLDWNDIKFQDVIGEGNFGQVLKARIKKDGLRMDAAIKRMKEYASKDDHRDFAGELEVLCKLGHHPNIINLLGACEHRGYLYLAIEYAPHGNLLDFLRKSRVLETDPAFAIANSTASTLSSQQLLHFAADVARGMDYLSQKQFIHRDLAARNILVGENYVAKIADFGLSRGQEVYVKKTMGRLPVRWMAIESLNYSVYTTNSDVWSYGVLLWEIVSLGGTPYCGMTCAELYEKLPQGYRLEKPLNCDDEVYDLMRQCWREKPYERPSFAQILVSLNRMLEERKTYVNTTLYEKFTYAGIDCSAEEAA
Chain of Serine/threonine-protein kinase 4 (Q13043 whole entry): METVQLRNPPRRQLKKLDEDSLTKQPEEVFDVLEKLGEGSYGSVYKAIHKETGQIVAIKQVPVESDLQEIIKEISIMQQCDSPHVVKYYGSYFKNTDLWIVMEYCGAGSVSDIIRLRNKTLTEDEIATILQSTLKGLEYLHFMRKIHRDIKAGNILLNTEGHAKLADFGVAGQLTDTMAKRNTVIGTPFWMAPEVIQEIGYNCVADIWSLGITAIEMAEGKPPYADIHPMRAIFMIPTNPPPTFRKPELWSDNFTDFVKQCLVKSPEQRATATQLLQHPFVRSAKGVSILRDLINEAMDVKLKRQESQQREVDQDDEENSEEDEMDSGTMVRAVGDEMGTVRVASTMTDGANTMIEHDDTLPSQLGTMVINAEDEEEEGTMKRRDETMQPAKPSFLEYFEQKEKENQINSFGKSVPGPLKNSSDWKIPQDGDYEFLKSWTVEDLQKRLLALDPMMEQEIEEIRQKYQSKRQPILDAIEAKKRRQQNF

In the case of `COc1cc2c(Oc3ccc(NS(=O)(=O)c4cc(F)ccc4F)cc3F)ccnc2cc1OCCCN1CCN(C)CC1`, the “Kd(free)” value stood at 122 nM in data set [1]; 270 nM in data set [2]; 53 nM in data set [3]; 6917 nM in [8]; 2448 nM in data set [10]; 282 nM in data set [12]. In addition, the entries for the “Kd(free)” value in data set [14], in data set [15] and in data set [17] were 24 nM, 2433 nM and 3854 nM, respectively. The molecule also had a clearance in data set [4] of 6.67 mL/min/kg. Further, in [5], the “Ratio IC50” value was more than 50. The IC50 in data set [6] was 88 nM; in data set [19], 27 nM. Besides, the Efficacy in [7], in data set [9], in data set [13], in data set [16] and in data set [18] was 83 to 100% each time. Moreover, the basolateral-to-apical permeability (Papp B→A) at 2 h, 10 µM in [11] is 17 ×10⁻⁶ cm/s.

Take `COc1cc2c(Oc3ccc(NS(=O)(=O)c4c(F)cccc4F)cc3F)ccnc2cc1OCCCN1CCN(C)CC1`: the “Kd(free)” value was 16 nM in data set [1]; 30 nM in data set [2]; 48 nM in data set [3]; 8852 nM in data set [8]; 4166 nM in data set [10]; 122 nM in data set [12]. Moreover, the “Kd(free)” value in data set [14] was found to be 14 nM; in [15], 2080 nM; in [17], 5622 nM. In [5], the “Ratio IC50” value is on record as more than 50. The IC50 in data set [6] was 44 nM; in data set [19], 35 nM. Moreover, the Efficacy in data set [7], in data set [9], in [13], in data set [16] and in [18] was 83 to 100% in each case.

For `COc1cc2c(Oc3ccc(NS(=O)(=O)c4ccccc4C(F)(F)F)cc3F)ccnc2cc1OCCCN1CCN(C)CC1`, in data set [5], the “Ratio IC50” value was more than 50. Also, the IC50 worked out at 544 nM in data set [6] and 21 nM in [19]. In addition, the Efficacy in data set [7], in data set [9], in data set [13], in data set [16] and in data set [18] was 83 to 100% throughout.

Turning to `COc1cc2c(Oc3ccc(NS(=O)(=O)c4cc(F)ccc4F)cc3F)ccnc2cc1OCCCN1CCCC(C)C1` (centres undefined), the clearance in data set [4] was 11.7 mL/min/kg. In addition, the “Ratio IC50” value in [5] is recorded as more than 50. Besides, the IC50 in data set [6] was determined as 113 nM; in data set [19], 28 nM. The Efficacy in data set [7], in data set [9], in [13], in [16] and in data set [18] was 83 to 100% each time. Moreover, the Papp B→A at 2 h, 10 µM in data set [11] came to 14.6 ×10⁻⁶ cm/s.

(Values after ChEMBL document CHEMBL4371006, “Discovery of N-[4-(Quinolin-4-yloxy)phenyl]benzenesulfonamides as Novel AXL Kinase Inhibitors” (J Med Chem, 2018).)
